The record followed here is ChEMBL document CHEMBL1152242, “Aldehydic components of cinnamon bark extract suppresses RANKL-induced osteoclastogenesis through NFATc1 downregulation” (Bioorg Med Chem, 2008).

For assay [1], the system named is RAW264.7. The experiment in a line: Inhibition of multinucleated cell formation in RANKL-stimulated mouse RAW264.7 cells after 3 days by TRAP staining. In kind it is functional, cell-based. In short, it runs like this:
(§1)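 RAW264.7 cells in α-MEM with RANKL, with or without compound, cultured 3 days at 37 °C, 5% CO2. Fixed in acetone/citrate for 30 s, then TRAP-stained with a kit. TRAP+ cells with ≥4 nuclei scored as MNCs by light microscopy, counting four fields, repeated four times. Relative MNC number reported as mean ± SD of triplicates; ANOVA with Dunnett's test.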

In assay [2] the test system is RAW264.7. The experiment in a line: Inhibition of bone resorption by mature osteoclast in RANKL-stimulated mouse RAW264.7 cells pretreated for 1 hr measured after 8 days. In kind it is functional, cell-based. The procedure, abridged:
(§2)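 RAW264.7 cells pretreated with compound for 1 h, then RANKL (50 ng/ml) added on calcium phosphate apatite-coated plates. Incubated 8 days, then 5% sodium hypochlorite for 5 min, washed, dried and photographed. Total resorbed pit area (mm²) given as mean ± SD of triplicates.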

Assay [3] deals with RAW264.7. The experiment in a line: Inhibition of bone resorption by mature osteoclast in RANKL-stimulated mouse RAW264.7 cells at 2 uM pretreated for 1 hr measured after 8 days. The class given is functional. The procedure, abridged: as §2
Assay [4] has as its target T1, Nuclear factor of activated T-cells, cytoplasmic 1 (Mus musculus) (UniProt O88942).
T1 sequence (whole entry): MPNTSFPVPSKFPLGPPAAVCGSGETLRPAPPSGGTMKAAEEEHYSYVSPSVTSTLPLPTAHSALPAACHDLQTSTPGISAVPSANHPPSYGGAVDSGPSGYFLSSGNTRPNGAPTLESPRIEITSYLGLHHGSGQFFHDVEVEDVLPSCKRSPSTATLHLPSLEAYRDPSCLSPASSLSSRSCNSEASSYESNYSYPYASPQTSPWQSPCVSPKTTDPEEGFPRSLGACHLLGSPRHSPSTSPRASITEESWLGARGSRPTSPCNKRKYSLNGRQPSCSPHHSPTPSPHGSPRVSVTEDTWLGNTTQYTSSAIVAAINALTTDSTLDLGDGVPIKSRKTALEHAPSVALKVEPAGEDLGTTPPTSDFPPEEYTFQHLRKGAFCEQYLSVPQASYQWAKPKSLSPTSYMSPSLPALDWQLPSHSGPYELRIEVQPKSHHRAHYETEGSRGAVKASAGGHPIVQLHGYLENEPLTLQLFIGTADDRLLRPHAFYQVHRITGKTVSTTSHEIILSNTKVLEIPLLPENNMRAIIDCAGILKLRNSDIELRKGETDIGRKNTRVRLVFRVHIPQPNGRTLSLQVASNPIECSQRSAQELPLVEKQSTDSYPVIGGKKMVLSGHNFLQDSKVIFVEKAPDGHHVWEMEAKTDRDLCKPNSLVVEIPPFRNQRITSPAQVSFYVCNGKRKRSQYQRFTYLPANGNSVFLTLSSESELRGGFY
The experiment in a line: Inhibition of NFATc1 pathway in RANKL-stimulated mouse RAW264.7 cells at 1 to 2 uM. The class given is cell-based.

Assay [5] deals with RAW264.7. The experiment in a line: Inhibition of osteoclastogenesis in RANKL-stimulated mouse RAW264.7 cells at 1 to 2 uM. In kind it is functional, cell-based.
Assay [6] is described as follows: Inhibition of NF-kappaB transfected in LPS-stimulated mouse RAW264.7 cells. In kind it is cell-based.
Assay [7] deals with RAW264.7. The experiment in a line: Inhibition of NF-kappaB activation transfected in RANKL-stimulated mouse RAW264.7 cells at 1 to 2 uM. The class given is cell-based.
The subject of assay [8] is RAW264.7. The experiment in a line: Inhibition of NFATc1 expression in RANKL-stimulated mouse RAW264.7 cells after 48 hrs by immunoblotting. In kind it is functional, cell-based. The procedure, abridged: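 RAW264.7 cells in α-MEM cultured with RANKL plus test compound for 48 h. Lysates in HEPES pH 7.8/NaCl/EDTA/MgCl2/DTT buffer with protease inhibitors, run on 8% SDS-PAGE and transferred to nitrocellulose. Blocked in 5% milk/PBS-Tween, then anti-NFATc1 primary overnight at 4 °C with GAPDH as loading control. Detected with HRP secondary and ECL.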
On the technique in general: A western blot detects proteins with antibodies after separation by electrophoresis.

Assay [9] concerns RAW264.7. The experiment in a line: Inhibition of multinucleated cell formation in RANKL-stimulated mouse RAW264.7 cells at 0.5 to 2 uM after 3 days by TRAP staining. In kind it is functional, cell-based. In short, it runs like this: as §1

Active and inactive are the calls of the source. No cut-off for these calls is given here.

As to `O=C(O)/C=C/c1ccccc1`, in the assay with RAW264.7 [1], the outcome was inactive.
One may read the inhibition as how much of the control response was suppressed. By IC50 is commonly meant the concentration that gives 50% inhibition. Higher therefore signals lower potency. On to `COc1ccccc1/C=C/C=O`, for which the result (in the assay with RAW264.7 [2]; in assay [4]; in the assay on RAW264.7 [5]; in the assay on RAW264.7 [8]; in the assay with RAW264.7 [9]) was Active. Moreover, the inhibition at 2 µM in the assay with RAW264.7 [3] is 95%. The compound further registered an IC50 in assay [6] of 31 µM. Also, the outcome with RAW264.7 [7] was inactive.
`OC/C=C/c1ccccc1`: the outcome in the assay with RAW264.7 [1] was inactive.
As for `O=C/C=C/c1ccccc1` [CINNAMALDEHYDE], the result in the assay on RAW264.7 [2], in the assay on RAW264.7 [8] and in the assay on RAW264.7 [9] was Active. Besides, the midpoint of inhibition in assay [6], the IC50, lay at 43 µM.
